Source: paper PMC5402717 (Pain, 2017)
Entries after “also recorded” stand apart in the source; their conditions may differ.

Columns and labels:
Sprague-Dawley rats [1] = experiment: CFA-induced thermal hyperalgesia; type: in vivo, rat
Procedure, shortened: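 Male Sprague-Dawley rats (250-300 g) given 100 μL CFA intraplantar; one day later, test compound was given intrathecally at L4/L5 (15 μL, 1% DMSO/saline, saline flush) or into the tail vein (1 mL, quarter normal saline), vs vehicle. Hargreaves radiant heat test: glass at 30°C, 30 min acclimation, baseline latency ~10 s, 20 s cutoff. Both paws tested the following day, double-blind.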

PKG-1α [2] = details: cited from earlier work
panel of 274 kinases = experiment: Kinase panel screening, overall selectivity; type: biochemical
[3] = biological target: recombinant catalytic domain of human PKA (Homo sapiens, UniProt P17612); experiment: In vitro cAMP-dependent kinase; type: biochemical
Procedure, shortened: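 Recombinant human PKA catalytic domain with kemptide substrate; activity measured as 32P incorporation from [γ-32P]ATP in Tris buffer. Labeled peptide captured on cellulose phosphate filters and counted by β-scintillation. IC50s are single determinations run in duplicate.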

[4] = Heart rate and blood pressure monitoring after N46 injection; type: in vivo, rat; details: injected 1uM N46, monitored 30 minutes; data not shown
Procedure, shortened: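 Heart rate and systolic and diastolic blood pressure recorded for a 30 min baseline, then 1uM test compound injected and monitoring continued for 30 min.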

[5] = Stability of N46 in plasma in vitro; type: in vitro ADME; details: rat plasma, 37°C
Sprague-Dawley rats [6] = experiment: MIA-induced osteoarthritic knee joint pain; type: in vivo, rat; details: 5 nmol intra-articular 14 days after MIA
Procedure, shortened: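 Baseline hind-limb weight bearing taken on day 0. Rats then received 3 mg MIA in 50 μL saline into the right knee and saline into the left. At 14 days, 5 nmol test compound or quarter-saline vehicle (50 μL) was given intra-articularly. Incapacitance tester: paw force averaged over 5 s, 3 trials per point, expressed as percent difference between limbs.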

purified bovine PKG-1α = biological target: T1, purified bovine PKG-1α (Bos taurus, UniProt P00516); experiment: In vitro protein kinase G assay; type: biochemical; details: for IC50: IC50 for PKG-1α
T1 sequence (P00516 1-671): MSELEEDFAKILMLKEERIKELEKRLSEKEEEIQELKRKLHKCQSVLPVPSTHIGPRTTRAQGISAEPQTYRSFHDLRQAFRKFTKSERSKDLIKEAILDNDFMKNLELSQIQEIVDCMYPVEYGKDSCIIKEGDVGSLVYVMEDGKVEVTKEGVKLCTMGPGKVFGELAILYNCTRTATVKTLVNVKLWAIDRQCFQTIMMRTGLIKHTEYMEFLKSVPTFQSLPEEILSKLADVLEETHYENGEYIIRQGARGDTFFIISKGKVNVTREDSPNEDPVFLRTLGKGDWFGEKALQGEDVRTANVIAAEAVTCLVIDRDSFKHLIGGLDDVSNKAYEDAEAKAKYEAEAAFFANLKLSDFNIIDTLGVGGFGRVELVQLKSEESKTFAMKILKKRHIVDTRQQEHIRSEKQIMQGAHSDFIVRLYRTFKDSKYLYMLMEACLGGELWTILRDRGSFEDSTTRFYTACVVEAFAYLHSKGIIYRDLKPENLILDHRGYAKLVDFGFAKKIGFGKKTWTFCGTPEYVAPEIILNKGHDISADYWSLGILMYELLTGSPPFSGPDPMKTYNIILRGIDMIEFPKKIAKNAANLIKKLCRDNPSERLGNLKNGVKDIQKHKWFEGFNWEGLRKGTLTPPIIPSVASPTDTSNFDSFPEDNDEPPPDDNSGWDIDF
Procedure, shortened: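 Reaction started with 10 μM [32P]-ATP, run 20 min at 37°C, stopped with 50 mM EDTA. Peptide captured on phosphocellulose filters, counted by β-scintillation. IC50s are single determinations in duplicate.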

Sprague-Dawley rats [7] = experiment: Capsaicin-induced mechanical hypersensitivity; type: in vivo, rat; details: 10 nmol N46 into hind paw, no capsaicin
Procedure, shortened: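 Male Sprague-Dawley rats given 10 nmol test compound intraplantar, without capsaicin. von Frey hairs (0.4-15 g) applied for ~6 s each, up-down sequence starting at 2 g. 50% paw withdrawal threshold calculated by the Chaplan method at set times after injection; n = 15 per group; double-blind.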

[8] = Tissue distribution of N46 in vivo; details: rat, tail vein injection
Procedure, shortened: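 Test compound injected into the rat tail vein. Tissues homogenized in 0.1N sodium carbonate (2 mL) plus methanol (6 mL), centrifuged, and supernatant analyzed by LC/MS. C18 column, acetonitrile-water gradient 0-100% over 20 min, detection at 220 nm. Results corrected for % recovery using spiked standard curves.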

[9] = biological target: cardiac hERG potassium channel (Homo sapiens, UniProt Q12809); experiment: hERG tail current recording; type: cell-based
Procedure, shortened: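 hERG tail currents evoked by a voltage protocol applied every 10 s. Test compound applied cumulatively at 0.1, 0.3, 1.0, 3, 10 and 30 μM, 5 min per concentration, with 1 μM cisapride as positive control. Mean percent inhibition from 13 cells gave a 6-point curve, from which IC50 was calculated.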

[10] = General observation for abnormalities or deficits; type: in vivo, rat; details: N46-injected rats
PKG-1α [11] = experiment: PKG-1α activity in sciatic nerve segment after capsaicin injection; type: in vivo, rat; details: capsaicin 0.1 μM under the perineurium of the sciatic nerve, 30 minutes
Procedure, shortened: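 Capsaicin (0.1 μM) injected under the sciatic nerve perineurium, with an equal vehicle volume into the contralateral nerve. After 30 min, the 1 cm segment containing the injection site was harvested and homogenized. Equal-protein samples were assayed for PKG-1α activity; N = 4.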

Sequence of cardiac hERG potassium channel (Q12809 whole entry): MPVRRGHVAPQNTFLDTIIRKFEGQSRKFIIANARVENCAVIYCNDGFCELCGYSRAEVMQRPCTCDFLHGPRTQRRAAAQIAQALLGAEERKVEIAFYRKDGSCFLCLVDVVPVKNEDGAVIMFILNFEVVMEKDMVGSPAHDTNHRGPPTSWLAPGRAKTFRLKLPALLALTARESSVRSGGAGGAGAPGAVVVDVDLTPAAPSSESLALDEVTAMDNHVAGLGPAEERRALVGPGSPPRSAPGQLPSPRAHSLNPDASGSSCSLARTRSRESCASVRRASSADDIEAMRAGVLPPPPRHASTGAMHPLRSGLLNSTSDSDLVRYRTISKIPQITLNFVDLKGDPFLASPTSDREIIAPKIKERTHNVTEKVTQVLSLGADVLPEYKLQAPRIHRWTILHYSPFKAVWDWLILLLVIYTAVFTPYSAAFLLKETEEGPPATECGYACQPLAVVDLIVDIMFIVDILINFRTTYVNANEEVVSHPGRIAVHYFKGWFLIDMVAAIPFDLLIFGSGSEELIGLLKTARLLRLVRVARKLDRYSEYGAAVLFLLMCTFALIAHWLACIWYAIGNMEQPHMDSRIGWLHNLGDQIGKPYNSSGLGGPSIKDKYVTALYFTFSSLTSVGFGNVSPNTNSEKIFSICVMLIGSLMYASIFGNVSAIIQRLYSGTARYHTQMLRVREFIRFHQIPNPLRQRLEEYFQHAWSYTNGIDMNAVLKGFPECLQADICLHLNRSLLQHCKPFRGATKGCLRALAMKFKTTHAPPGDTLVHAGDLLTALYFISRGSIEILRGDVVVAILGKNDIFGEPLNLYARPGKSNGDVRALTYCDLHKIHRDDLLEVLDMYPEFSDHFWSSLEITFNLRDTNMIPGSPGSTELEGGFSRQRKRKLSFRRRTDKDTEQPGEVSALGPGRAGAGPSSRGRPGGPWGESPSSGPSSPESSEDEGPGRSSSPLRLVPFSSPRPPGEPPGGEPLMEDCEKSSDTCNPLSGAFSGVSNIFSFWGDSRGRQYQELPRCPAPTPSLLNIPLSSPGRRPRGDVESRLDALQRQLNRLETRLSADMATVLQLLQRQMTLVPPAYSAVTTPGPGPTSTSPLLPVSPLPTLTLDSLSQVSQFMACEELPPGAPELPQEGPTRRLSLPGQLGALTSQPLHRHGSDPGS

Nc1nc2c(nc(Sc3ccc(Cl)cc3)n2[C@@H]2O[C@@H]3CO[P@@](=O)(S)O[C@H]3[C@H]2O)c(=O)[nH]1 [RPG, Rp-8-pCPT-cGMPS, reference compound]
thermal hyperalgesia (PWL), CFA-injected paw (Sprague-Dawley rats [1]; 250 nmol intrathecal 1 day after CFA, PWL measured the following day, vs vehicle): alleviated significantly; also recorded: significant improvement in mean PWL | thermal threshold, contralateral noninflamed paw (Sprague-Dawley rats [1]; RPG intrathecal): no significant changes | Ki (PKG-1α [2]): 500 nM

CCCOc1ccc(OC)c(F)c1C(=O)c1ccc(C(=O)N[C@@H]2CNC[C@H]2NC(=O)c2ccc3[nH]ncc3c2)cc1 [N46, N-((3R,4R)-4-(4-(2-fluoro-3-methoxy-6-propoxybenzoyl)benzamido)pyrrolidin-3-yl)-1H-indazole-5-carboxamide]
thermal hyperalgesia (PWL), CFA-injected paw (Sprague-Dawley rats [1]; 0.25 nmol intrathecal 1 day after CFA, measured post-CFA day 2, vs vehicle): marked reduction | thermal hyperalgesia (PWL), CFA-injected paw (Sprague-Dawley rats [1]; 1 nmol into the tail vein 1 day after CFA, 24 hours later, vs vehicle): significantly increased the PWL; also recorded: significantly reduced the heat hyperalgesia | duration of relief after a single injection (Sprague-Dawley rats [1]; CFA model): at least 24 hours | thermal threshold, contralateral noninflamed paw (Sprague-Dawley rats [1]; N46 intrathecal): no significant changes | number of kinases inhibited more than 50% (panel of 274 kinases; 750 nM N46): 12 | off-target hit rate (kinases inhibited by more than 50%) (panel of 274 kinases; 12 out of 274, dose of N46 where PKG-1 was inhibited 100%): 4.4% | IC50 [3]: 5000 nM | heart rate and systolic and diastolic blood pressure [4]: no significant effect | stability in plasma (time stable) [5]: at least 7 hours | duration of relief after a single injection (Sprague-Dawley rats [6]): 7 days | weight bearing distribution (Sprague-Dawley rats [6]; days 15 and 21, vs vehicle): significant improvement in weight bearing distribution; also recorded: significantly reversed the MIA-induced shift in weight bearing | fold difference of IC50, PKA versus PKG-1α (purified bovine PKG-1α): 714 fold | IC50 (purified bovine PKG-1α): 7.5 nM | IC50 (purified bovine PKG-1α; 10 μM ATP, 37°C, 20 minutes): 7 nM | type of inhibition of PKG-1α (kinetic studies) (purified bovine PKG-1α; data not shown): noncompetitive inhibitor | mechanical threshold, N46 alone (Sprague-Dawley rats [7]): had no effect | presence in the CNS [8]: not detected in the CNS | IC50 [9]: 4470 nM | sedation [10]: no evidence of sedation

COC(=O)[C@@]1(OC)C[C@H]2O[C@]1(C)n1c3ccccc3c3c4c(c5c6ccccc6n2c5c31)C(=O)N(C)C4 [KT5823]
Ki (PKG-1α [2]): 234 nM

COc1cc(CNC(=O)CCCC/C=C/C(C)C)ccc1O [capsaicin]
PKG-1α in the nerve segment that was active (PKG-1α [11]): 40 ± 15%
